Measurements taken from ChEMBL document CHEMBL5724801, “EUbOPEN Chemogenomics Library - Multiplex” (2024).
Where “and” joins values, the source holds several entries; their conditions need not be identical. Equal values may be shown once.

System: HEK-293T
Assay: Multiplex assay against HEK293T
Type: toxicity, cell-based
Settings: human
Summary of the method: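 Tubulin, mitochondrial-mass and membrane-permeability phenotypes are per cents of healthy-nucleus cells. Cells were gated by CellPathfinder machine learning into Hoechst high-intensity objects or normal cells, normal cells into healthy, pyknosed or fragmented nuclei, and pyknosed cells into mitotic or apoptotic. Before that, live cells stained at seeding with Hoechst33342, BioTracker Green Microtubule Cytoskeleton Dye, MitoTracker Red and Annexin V Alexa Fluor 680 were imaged on a CQ1 microscope at 37°C and 5% CO2 after compound addition.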

[1] = 12 h, 1 µM, compound concentration 1 uM
[2] = 12 h, 10 µM, compound concentration 10 uM
[3] = 24 h, 1 µM, compound concentration 1 uM
[4] = 24 h, 10 µM, compound concentration 10 uM
[5] = 48 h, 1 µM, compound concentration 1 uM
[6] = 48 h, 10 µM, compound concentration 10 uM

COc1ccc(CC(=O)NC(N/C(=N/C#N)Nc2cccc3ncccc23)C(C)(C)C)cc1OC (stereo not drawn)
Population Apoptotic (%) [1]: 11.97% and 9.68% | Population Fragmented Nuclei (%) [1]: 1.67% and 3.75% | Population Hoechst High Intensity Objects (%) [1]: 0% | Population Membrane Permeable-Phenotype (%) [1]: 0.47% and 3.33% | Population Mitochondria Different-Phenotype (%) [1]: 42.45% and 26.67% | Population Mitotic Cells (%) [1]: 88.03% and 90.32% | Population Normal (%) [1]: 100% | Population Pyknosed Nuclei (%) [1]: 39.44% and 77.5% | Total Cell Count [1]: 360 and 160 | Population Apoptotic (%) [2]: 8.97% and 14.85% | Population Fragmented Nuclei (%) [2]: 3.73% and 3.91% | Population Healthy Nuclei (%) [2]: 51.24% and 17.19% | Population Hoechst High Intensity Objects (%) [2]: 0.31% and 0% | Population Membrane Permeable-Phenotype (%) [2]: 0.61% and 9.09% | Population Mitochondria Different-Phenotype (%) [2]: 26.67% and 22.73% | Population Mitotic Cells (%) [2]: 91.03% and 85.15% | Population Normal (%) [2]: 99.69% and 100% | Population Pyknosed Nuclei (%) [2]: 45.03% and 78.91% | Total Cell Count [2]: 323 and 128 | Population Apoptotic (%) [3]: 11.48% and 16.07% | Population Fragmented Nuclei (%) [3]: 1.83% and 3.87% | Population Healthy Nuclei (%) [3]: 75.87% and 34.25% | Population Hoechst High Intensity Objects (%) [3]: 0.36% and 0% | Population Membrane Permeable-Phenotype (%) [3]: 1.45% and 0% | Population Mitochondria Different-Phenotype (%) [3]: 14.46% and 11.29% | Population Mitotic Cells (%) [3]: 88.52% and 83.93% | Population Normal (%) [3]: 99.64% and 100% | Population Pyknosed Nuclei (%) [3]: 22.3% and 61.88% | Population Tubulin-Different-Phenotype (%) [3]: 13.49% and 12.9% | Population Apoptotic (%) [4]: 21.15% and 27.45% | Population Fragmented Nuclei (%) [4]: 2.03% and 2.01% | Population Healthy Nuclei (%) [4]: 74.55% and 29.53% | Population Hoechst High Intensity Objects (%) [4]: 0.22% and 0% | Population Membrane Permeable-Phenotype (%) [4]: 0.91% and 2.27% | Population Mitochondria Different-Phenotype (%) [4]: 18.73% and 22.73% | Population Mitotic Cells (%) [4]: 78.85% and 72.55% | Population Normal (%) [4]: 99.78% and 100% | Population Pyknosed Nuclei (%) [4]: 23.42% and 68.46% | Population Tubulin-Different-Phenotype (%) [4]: 20.54% and 18.18% | Total Cell Count [4]: 445 and 149 | Population Apoptotic (%) [5]: 8.22% and 21.13% | Population Fragmented Nuclei (%) [5]: 2.43% and 3.09% | Population Healthy Nuclei (%) [5]: 87.12% and 60.31% | Population Hoechst High Intensity Objects (%) [5]: 0.07% and 0% | Population Membrane Permeable-Phenotype (%) [5]: 5.75% and 0% | Population Mitochondria Different-Phenotype (%) [5]: 13.8% and 32.48% | Population Mitotic Cells (%) [5]: 91.78% and 78.87% | Population Normal (%) [5]: 99.93% and 100% | Population Fragmented Nuclei (%) [6]: 2.78% and 2.07% | Population Healthy Nuclei (%) [6]: 86.6% and 61.14% | Population Hoechst High Intensity Objects (%) [6]: 0.1% and 0% | Population Membrane Permeable-Phenotype (%) [6]: 4.76% and 3.39% | Population Mitochondria Different-Phenotype (%) [6]: 22.86% and 38.98% | Population Mitotic Cells (%) [6]: 93.2% and 77.46% | Population Normal (%) [6]: 99.9% and 100%

Cc1c(C(=O)NCCCN(C)C)sc2ncnc(Nc3ccc(F)cc3OC(C)CF)c12 (stereo not drawn)
Population Apoptotic (%) [1]: 8.15% and 7.44% | Population Fragmented Nuclei (%) [1]: 1.52% and 6.08% | Population Hoechst High Intensity Objects (%) [1]: 0% | Population Membrane Permeable-Phenotype (%) [1]: 0.79% and 5.56% | Population Mitochondria Different-Phenotype (%) [1]: 38.58% and 38.89% | Population Mitotic Cells (%) [1]: 91.85% and 92.56% | Population Normal (%) [1]: 100% | Population Pyknosed Nuclei (%) [1]: 34.18% and 81.76% | Total Cell Count [1]: 395 and 148 | Population Apoptotic (%) [2]: 12.67% and 12.38% | Population Fragmented Nuclei (%) [2]: 1.93% and 0.83% | Population Healthy Nuclei (%) [2]: 25.6% and 12.4% | Population Hoechst High Intensity Objects (%) [2]: 0% | Population Mitotic Cells (%) [2]: 87.33% and 87.62% | Population Normal (%) [2]: 100% | Population Pyknosed Nuclei (%) [2]: 72.46% and 86.78% | Population Tubulin-Different-Phenotype (%) [2]: 81.13% and 53.33% | Total Cell Count [2]: 207 and 121 | Population Apoptotic (%) [3]: 11.02% and 10.43% | Population Fragmented Nuclei (%) [3]: 2.43% and 2.58% | Population Hoechst High Intensity Objects (%) [3]: 0% | Population Membrane Permeable-Phenotype (%) [3]: 0.68% and 2.78% | Population Mitochondria Different-Phenotype (%) [3]: 18.96% and 11.11% | Population Mitotic Cells (%) [3]: 88.98% and 89.57% | Population Normal (%) [3]: 100% | Population Tubulin-Different-Phenotype (%) [3]: 36.57% and 13.89% | Population Apoptotic (%) [4]: 33.73% and 30.77% | Population Fragmented Nuclei (%) [4]: 1.65% and 0% | Population Healthy Nuclei (%) [4]: 29.75% and 17.27% | Population Hoechst High Intensity Objects (%) [4]: 0% | Population Membrane Permeable-Phenotype (%) [4]: 1.39% and 0% | Population Mitochondria Different-Phenotype (%) [4]: 69.44% and 26.32% | Population Mitotic Cells (%) [4]: 66.27% and 69.23% | Population Normal (%) [4]: 100% | Population Pyknosed Nuclei (%) [4]: 68.6% and 82.73% | Population Tubulin-Different-Phenotype (%) [4]: 80.56% and 73.68% | Total Cell Count [4]: 242 and 110 | Population Apoptotic (%) [5]: 9.92% and 23.86% | Population Fragmented Nuclei (%) [5]: 3.85% and 2.43% | Population Healthy Nuclei (%) [5]: 86.64% and 54.85% | Population Hoechst High Intensity Objects (%) [5]: 0% | Population Membrane Permeable-Phenotype (%) [5]: 6.37% and 1.77% | Population Mitochondria Different-Phenotype (%) [5]: 17.27% and 49.56% | Population Mitotic Cells (%) [5]: 90.08% and 76.14% | Population Normal (%) [5]: 100% | Population Apoptotic (%) [6]: 42.07% and 65.33% | Population Fragmented Nuclei (%) [6]: 1.78% and 1.64% | Population Healthy Nuclei (%) [6]: 46.62% and 36.89% | Population Hoechst High Intensity Objects (%) [6]: 0.35% and 0.81% | Population Membrane Permeable-Phenotype (%) [6]: 1.53% and 0% | Population Mitochondria Different-Phenotype (%) [6]: 90.84% and 55.56% | Population Mitotic Cells (%) [6]: 57.93% and 34.67% | Population Normal (%) [6]: 99.65% and 99.19% | Population Pyknosed Nuclei (%) [6]: 51.6% and 61.48% | Population Tubulin-Different-Phenotype (%) [6]: 30.53% and 82.22% | Total Cell Count [6]: 282 and 123

Cc1c(-c2cc(-c3ccccc3Cl)no2)cnn1C1CCNCC1.Cl
Population Apoptotic (%) [1]: 10.39% and 11.29% | Population Fragmented Nuclei (%) [1]: 3.59% and 2.19% | Population Hoechst High Intensity Objects (%) [1]: 0.28% and 0% | Population Membrane Permeable-Phenotype (%) [1]: 0% | Population Mitochondria Different-Phenotype (%) [1]: 33.33% and 20% | Population Mitotic Cells (%) [1]: 89.61% and 88.71% | Population Normal (%) [1]: 99.72% and 100% | Population Pyknosed Nuclei (%) [1]: 42.54% and 90.51% | Population Tubulin-Different-Phenotype (%) [1]: 9.74% and 20% | Total Cell Count [1]: 363 and 137 | Population Apoptotic (%) [2]: 15.64% and 14.06% | Population Fragmented Nuclei (%) [2]: 1.78% and 2.96% | Population Hoechst High Intensity Objects (%) [2]: 0.44% and 0% | Population Membrane Permeable-Phenotype (%) [2]: 2.38% and 0% | Population Mitochondria Different-Phenotype (%) [2]: 42.86% and 33.33% | Population Mitotic Cells (%) [2]: 84.36% and 85.94% | Population Normal (%) [2]: 99.56% and 100% | Population Pyknosed Nuclei (%) [2]: 79.56% and 94.81% | Population Tubulin-Different-Phenotype (%) [2]: 78.57% and 100% | Total Cell Count [2]: 226 and 135 | Population Apoptotic (%) [3]: 16.36% and 12.04% | Population Fragmented Nuclei (%) [3]: 2.54% and 2.07% | Population Healthy Nuclei (%) [3]: 62.58% and 23.45% | Population Hoechst High Intensity Objects (%) [3]: 0.21% and 0.68% | Population Membrane Permeable-Phenotype (%) [3]: 1.35% and 0% | Population Mitochondria Different-Phenotype (%) [3]: 20.61% and 26.47% | Population Mitotic Cells (%) [3]: 83.64% and 87.96% | Population Normal (%) [3]: 99.79% and 99.32% | Population Pyknosed Nuclei (%) [3]: 34.88% and 74.48% | Population Tubulin-Different-Phenotype (%) [3]: 23.31% and 17.65% | Population Apoptotic (%) [4]: 46.71% and 55.88% | Population Fragmented Nuclei (%) [4]: 1.42% and 2.05% | Population Hoechst High Intensity Objects (%) [4]: 1.85% and 0.68% | Population Membrane Permeable-Phenotype (%) [4]: 0% and 14.29% | Population Mitochondria Different-Phenotype (%) [4]: 78.57% and 57.14% | Population Mitotic Cells (%) [4]: 53.29% and 44.12% | Population Normal (%) [4]: 98.15% and 99.32% | Population Pyknosed Nuclei (%) [4]: 78.77% and 93.15% | Population Tubulin-Different-Phenotype (%) [4]: 92.86% and 85.71% | Total Cell Count [4]: 216 and 147 | Population Apoptotic (%) [5]: 12.5% and 24.62% | Population Fragmented Nuclei (%) [5]: 3.19% and 2.61% | Population Healthy Nuclei (%) [5]: 82.92% and 54.9% | Population Hoechst High Intensity Objects (%) [5]: 0% and 1.29% | Population Membrane Permeable-Phenotype (%) [5]: 4.07% and 0% | Population Mitochondria Different-Phenotype (%) [5]: 28.52% and 35.71% | Population Mitotic Cells (%) [5]: 87.5% and 75.38% | Population Normal (%) [5]: 100% and 98.71% | Population Apoptotic (%) [6]: 59.7% and 87.84% | Population Fragmented Nuclei (%) [6]: 1.25% and 4.94% | Population Hoechst High Intensity Objects (%) [6]: 2.44% and 0% | Population Membrane Permeable-Phenotype (%) [6]: 0.97% and 0% | Population Mitochondria Different-Phenotype (%) [6]: 87.38% and 100% | Population Normal (%) [6]: 97.56% and 100% | Population Pyknosed Nuclei (%) [6]: 55.83% and 91.36% | Population Tubulin-Different-Phenotype (%) [6]: 73.79% and 100% | Total Cell Count [6]: 246 and 162
